Substrate in data set [1]: C=CCSS/C=C\C[S+]([O-])CC=C
Briefly: (§1) Km value determined against human Glutathione reductase (GR) by oxidation of NADPH. Summed up:
(§2)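 Recombinant human glutathione reductase in GR assay buffer (phosphate, 200 mM KCl, 1 mM EDTA, pH 6.9) at 25 °C with 150 μM NADPH and ajoene or DATS as substrate. NADPH consumption read at 340 nm. Where GSH is present, it is added to the mixture. Controls held NADPH and enzyme only (intrinsic oxidase activity).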

Substrate in data set [2]: C=CCSS/C=C/C[S+]([O-])CC=C
The description is as §1. Summed up: as §2

Substrate in data set [3]: C=CCSSSCC=C
The description is as §1. Summed up:
as §2

Substrate in data set [4]: C=CCSS/C=C\C[S+]([O-])CC=C
Kind of data set: (§3) Km value determined against Trypanothione reductase (TR). The following applies: Trypanosoma cruzi. The gist of the method:
(§4)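 T. cruzi trypanothione reductase, recombinant, with NADPH and ajoene as substrate in TR assay buffer (40 mM Hepes, 1 mM EDTA, pH 7.5) at 25 °C. NADPH oxidation followed as absorbance decrease at 340 nm. Controls held only NADPH and enzyme, giving the intrinsic oxidase activity.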

Substrate in data set [5]: C=CCSS/C=C/C[S+]([O-])CC=C
The data set is described as §3. The following applies: Trypanosoma cruzi. Summed up: as §4

Substrate in data set [6]: C=CCSS/C=C/C[S+]([O-])CC=C
Kind of data set: Kcat value determined against Trypanothione reductase (TR) by oxidation of NADPH. The note with it: Trypanosoma cruzi. The gist of the method:
as §4

Substrate in data set [7]: C=CCSS/C=C\C[S+]([O-])CC=C
Briefly: Km value determined against Trypanothione reductase (TR) by oxidation of NADPH. The following applies: Trypanosoma cruzi.

B1: Glutathione reductase, mitochondrial (Homo sapiens), P00390 (protein)
chain: MALLPRALSAGAGPSWRRAARAFRGFLLLLPEPAALTRALSRAMACRQEPQPQGPPPAAGAVASYDYLVIGGGSGGLASARRAAELGARAAVVESHKLGGTCVNVGCVPKKVMWNTAVHSEFMHDHADYGFPSCEGKFNWRVIKEKRDAYVSRLNAIYQNNLTKSHIEIIRGHAAFTSDPKPTIEVSGKKYTAPHILIATGGMPSTPHESQIPGASLGITSDGFFQLEELPGRSVIVGAGYIAVEMAGILSALGSKTSLMIRHDKVLRSFDSMISTNCTEELENAGVEVLKFSQVKEVKKTLSGLEVSMVTAVPGRLPVMTMIPDVDCLLWAIGRVPNTKDLSLNKLGIQTDDKGHIIVDEFQNTNVKGIYAVGDVCGKALLTPVAIAAGRKLAHRLFEYKEDSKLDYNNIPTVVFSHPPIGTVGLTEDEAIHKYGIENVKTYSTSFTPMYHAVTKRKTKCVMKMVCANKEEKVVGIHMQGLGCDEMLQGFAVAVKMGATKADFDNTVAIHPTSSEELVTLR
Regarding B1, the values for the Michaelis-Menten constant (Km) in data set [1], in data set [2] and in data set [3] were 380 µM, 800 µM and 160 µM, respectively.

B2: Trypanothione reductase (Trypanosoma cruzi), P28593 (protein)
chain: MMSKIFDLVVIGAGSGGLEAAWNAATLYKKRVAVIDVQMVHGPPFFSALGGTCVNVGCVPKKLMVTGAQYMEHLRESAGFGWEFDRTTLRAEWKKLIAVKDEAVLNINKSYEEMFRDTEGLEFFLGWGSLESKNVVNVRESADPASAVKERLETENILLASGSWPHMPNIPGIEHCISSNEAFYLPEPPRRVLTVGGGFISVEFAGIFNAYKPKDGQVTLCYRGEMILRGFDHTLREELTKQLTANGIQILTKENPAKVELNADGSKSVTFESGKKMDFDLVMMAIGRSPRTKDLQLQNAGVMIKNGGVQVDEYSRTNVSNIYAIGDVTNRVMLTPVAINEAAALVDTVFGTNPRKTDHTRVASAVFSIPPIGTCGLIEEVASKRYEVVAVYLSSFTPLMHNISGSKYKTFVAKIITNHSDGTVLGVHLLGDNAPEIIQGVGICLKLNAKISDFYNTIGVHPTSAEELCSMRTPSYYYVKGEKMEKPSEASL
For B2, the Km in data set [4] is at least 2000 µM; in data set [5] it was over 2000 µM; in data set [6], over 2000 µM; in data set [7], over 2000 µM.

These data come from ChEMBL document CHEMBL1132562, “Ajoene is an inhibitor and subversive substrate of human glutathione reductase and Trypanosoma cruzi trypanothione reductase: crystallographic, kinetic, and spectroscopic studies” (J Med Chem, 1999).
